In PMC3053052 (Neuropeptides, 2010):

What was measured:
STAR and TSPO = conditions: systemic alcohol administration; ref Herman et al., 2006; cited from earlier work
[1] = target: T1, vascular NPY receptors (mainly Y1 subtype), rat testis (Rattus norvegicus, UniProt P21555); test: Competition binding; conditions: 25 nM cold PYY; ^125I-PYY 10,000 cpm/100 μl (22.5 pM); rat testis sections
T1 sequence (P21555 1-382): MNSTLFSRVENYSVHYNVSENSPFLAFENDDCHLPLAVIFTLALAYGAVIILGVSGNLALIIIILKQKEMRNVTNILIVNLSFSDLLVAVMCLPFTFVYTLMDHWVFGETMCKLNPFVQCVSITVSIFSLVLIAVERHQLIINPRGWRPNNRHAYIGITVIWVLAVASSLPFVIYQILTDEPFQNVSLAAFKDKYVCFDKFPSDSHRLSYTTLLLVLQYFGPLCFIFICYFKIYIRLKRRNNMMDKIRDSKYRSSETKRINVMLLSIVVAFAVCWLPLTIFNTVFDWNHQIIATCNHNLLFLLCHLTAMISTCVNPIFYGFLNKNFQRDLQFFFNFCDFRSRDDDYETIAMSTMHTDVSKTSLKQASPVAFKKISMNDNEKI

[2] = tested on: NPY receptors in seminiferous tubules; test: In vitro NPY receptor autoradiography, ^125I-PYY binding to seminiferous tubules; parameters: species or system rat; conditions: surrounding seminiferous tubules; 22.5 pM ^125I-PYY, 2,000 Ci/mmol
Procedure, shortened: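 Serial sections of rat testis incubated with 125I-PYY (10,000 cpm/100 μl, 2,000 Ci/mmol, 22.5 pM). Competition run with subtype-selective ligands, including a Y5-selective PP analogue. Rat brain served as positive control. Slides were exposed to film, and signals were matched to adjacent sections stained with H&E, anti-Factor VIII (vessels) or anti-STAR (Leydig cells). Densities were quantified by computer-assisted imaging.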

[3] = tested on: steroidogenic acute regulatory (STAR) protein; test: Leydig cell STAR protein level after itt NPY; format: in vivo, rat; conditions: Leydig cells, Western blot
Procedure, shortened: (§1)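 Decapitation 1 h later. Leydig cells were isolated by collagenase dispersion and Percoll gradient, then lysed in RIPA. 25 μg protein per lane was probed with anti-STAR (1:1,500; 30-kDa form) or anti-TSPO (1:1,000). ECL signal was normalised to β-actin, as % of control.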

testes = conditions: ref Collin et al., 1998; cited from earlier work
[4] = tested on: translocator protein (TSPO); test: Leydig cell TSPO level after itt NPY; format: in vivo, rat; conditions: Leydig cells, Western blot
Procedure, shortened: as §1

T response to hCG = test: Plasma testosterone response to hCG after intratesticular; format: in vivo, rat
Procedure, shortened: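 Jugular-cannulated adult male rats, freely moving. Test peptide 5 μg/kg itt or vehicle under isoflurane, 1 h before hCG 1 IU/kg iv. One series pretreated with GnRH antagonist […] iv 2 h before hCG. Blood drawn before and 15, 30, 60, 90 min after hCG. Plasma T measured by commercial kit (sensitivity 0.2 ng/mL), cumulative T summed. N = 5–7; mean ± SEM; ANOVA/repeated measures.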

explanted GnRH neurons = conditions: ref Klenke et al., 2010; cited from earlier work
plasma LH = conditions: ref Pierroz et al., 1999; cited from earlier work

CCO [alcohol]
STAR and TSPO concentrations (STAR and TSPO): significantly decreased STAR and TSPO concentrations

PYY: cold PYY used to assess non-specific binding
displacement of ^125I-PYY binding to testicular blood vessels at 25 nM [1]: Complete displacement

^125I-PYY: ^125I-PYY (2,000 Ci/mmol; Anawa, Wangen, Switzerland)
^125I-PYY binding (in words) [2]: no binding to surrounding seminiferous tubules

neuropeptide Y [NPY]
changes in STAR levels (in words) [3]: inconsistent and did not reach statistical significance
vasoconstriction in the testes (testes): reported to cause vasoconstriction in the testes
changes in TSPO levels (in words) [4]: inconsistent and did not reach statistical significance
T response to hCG (T response to hCG; NPY 5 μg/kg itt 1 h before hCG 1.0 U/kg iv, at all times studied (15, 30, 60, 90 min), P<0.01 vs vehicle, N = 5-7/point (Fig. 1)): markedly (P<0.01) blunted the T response to hCG at all times studied
basal plasma T levels (T response to hCG; NPY 5 μg/kg itt, 1 h, vs vehicle, P<0.01, N = 5-7/point (Fig. 1)): significantly (P<0.01) decreased basal plasma T levels
cumulative plasma T after hCG (T response to hCG; vehicle pre-treatment, NPY 5 μg/kg itt, hCG 1 U/kg iv, cumulative T 15, 30, 60 and 90 min after hCG, mean ± SEM, N = 5-7, P<0.01 vs itt vehicle (22.20 ± 3.25)): 10.60 ± 0.98R ^a ng T/ ml
neuronal activity of explanted GnRH neurons (explanted GnRH neurons): inhibits the neuronal activity of explanted GnRH neurons
plasma LH levels (plasma LH): lower plasma LH levels
